Results published in ChEMBL document CHEMBL4024771, “Optimization of Orally Bioavailable Enhancer of Zeste Homolog 2 (EZH2) Inhibitors Using Ligand and Property-Based Design Strategies: Identification of Development Candidate …” (J Med Chem, 2018).
Activity calls are given as the source filed them. The rule behind the calls is not given here.

Experiments:
[1] = target: Histone-lysine N-methyltransferase EZH2 (Homo sapiens, UniProt Q15910); test: Inhibition of EZH2 in human KARPAS422 cells assessed as reduction in H3K27me3 level after 72 hrs by ELISA
Chain of Histone-lysine N-methyltransferase EZH2 (Homo sapiens, UniProt Q15910) (Q15910 whole entry): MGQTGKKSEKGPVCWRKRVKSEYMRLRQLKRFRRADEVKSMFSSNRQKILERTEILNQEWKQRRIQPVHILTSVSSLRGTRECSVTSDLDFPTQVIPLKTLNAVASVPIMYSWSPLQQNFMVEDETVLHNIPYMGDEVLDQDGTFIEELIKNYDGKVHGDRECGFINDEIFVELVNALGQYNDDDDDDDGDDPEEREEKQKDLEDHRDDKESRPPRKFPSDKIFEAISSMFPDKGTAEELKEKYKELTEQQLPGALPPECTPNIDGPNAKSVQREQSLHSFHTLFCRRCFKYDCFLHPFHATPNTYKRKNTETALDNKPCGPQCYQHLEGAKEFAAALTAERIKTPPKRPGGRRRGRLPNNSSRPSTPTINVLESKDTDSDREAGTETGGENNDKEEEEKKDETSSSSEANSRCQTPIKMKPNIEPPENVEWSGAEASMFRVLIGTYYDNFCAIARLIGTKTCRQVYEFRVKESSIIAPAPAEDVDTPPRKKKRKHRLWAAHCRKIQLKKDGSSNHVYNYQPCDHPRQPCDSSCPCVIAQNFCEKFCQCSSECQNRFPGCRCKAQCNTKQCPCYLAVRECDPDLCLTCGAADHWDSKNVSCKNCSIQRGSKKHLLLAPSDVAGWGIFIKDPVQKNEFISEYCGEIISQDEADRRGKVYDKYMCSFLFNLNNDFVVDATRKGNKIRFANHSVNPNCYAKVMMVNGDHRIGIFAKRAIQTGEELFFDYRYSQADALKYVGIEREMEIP

[2] = target: Histone-lysine N-methyltransferase EZH2 (Homo sapiens, UniProt Q15910, Y641N); test: Inhibition of EZH2 Y641N mutant (unknown origin) using oligonucleosomes as substrate after 60 mins in presence of [3H]SAM by scintillation counting analysis
Chain of Histone-lysine N-methyltransferase EZH2 (Homo sapiens, UniProt Q15910, Y641N) (Q15910 whole entry Y641N): as the sequence (Q15910 whole entry) above, with Y641N counted along it

Mus musculus = test: In vivo inhibition of EZH2 in mouse xenografted with human KARPAS422 cells harboring EZH2 Y641N mutant assessed as reduction in H3K27me3 level in tumor at 100 mg/kg, po bid measured 4 hrs post last dose on day 9 relative to control; assay type: functional; details: KARPAS-422, po
Summary of the method: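 Mice bearing Karpas-422 (EZH2 Y641N) xenografts were dosed with crystalline suspension orally twice daily (7 h/17 h) or subcutaneously once daily. Tumors were collected on day 9, 4 h after the last dose, for H3K27me3 quantification.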

[3] = Clearance in mouse hepatocytes assessed per million cells; assay type: ADME, cell-based, Hepatocyte; details: read-out: CLH
[4] = Clearance in rat at 2 mg/kg, iv; assay type: ADME, organism-based; details: in vivo
Cytochrome P450 2C8 = target: T1, Cytochrome P450 2C8 (Homo sapiens, UniProt P10632); test: Inhibition of CYP2C8 (unknown origin); assay type: ADME
T1 sequence (P10632 whole entry): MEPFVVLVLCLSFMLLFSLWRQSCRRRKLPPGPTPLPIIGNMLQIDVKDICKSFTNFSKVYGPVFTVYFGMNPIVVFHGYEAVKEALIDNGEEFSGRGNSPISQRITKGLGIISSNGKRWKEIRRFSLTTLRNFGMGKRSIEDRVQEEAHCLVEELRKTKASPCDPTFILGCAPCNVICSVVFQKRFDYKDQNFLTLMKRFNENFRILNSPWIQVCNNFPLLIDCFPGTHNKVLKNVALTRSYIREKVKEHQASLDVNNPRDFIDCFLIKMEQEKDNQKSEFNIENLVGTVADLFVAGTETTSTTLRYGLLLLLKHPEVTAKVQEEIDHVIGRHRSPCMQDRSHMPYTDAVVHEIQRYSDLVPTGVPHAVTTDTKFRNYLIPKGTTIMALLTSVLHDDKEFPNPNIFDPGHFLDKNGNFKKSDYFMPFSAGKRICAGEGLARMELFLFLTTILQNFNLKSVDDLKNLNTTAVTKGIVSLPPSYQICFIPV

Cytochrome P450 2C19 = Cytochrome P450 2C19 (Homo sapiens, UniProt P33261); test: Inhibition of CYP2C19 (unknown origin); assay type: ADME
Chain of Cytochrome P450 2C19 (P33261 whole entry): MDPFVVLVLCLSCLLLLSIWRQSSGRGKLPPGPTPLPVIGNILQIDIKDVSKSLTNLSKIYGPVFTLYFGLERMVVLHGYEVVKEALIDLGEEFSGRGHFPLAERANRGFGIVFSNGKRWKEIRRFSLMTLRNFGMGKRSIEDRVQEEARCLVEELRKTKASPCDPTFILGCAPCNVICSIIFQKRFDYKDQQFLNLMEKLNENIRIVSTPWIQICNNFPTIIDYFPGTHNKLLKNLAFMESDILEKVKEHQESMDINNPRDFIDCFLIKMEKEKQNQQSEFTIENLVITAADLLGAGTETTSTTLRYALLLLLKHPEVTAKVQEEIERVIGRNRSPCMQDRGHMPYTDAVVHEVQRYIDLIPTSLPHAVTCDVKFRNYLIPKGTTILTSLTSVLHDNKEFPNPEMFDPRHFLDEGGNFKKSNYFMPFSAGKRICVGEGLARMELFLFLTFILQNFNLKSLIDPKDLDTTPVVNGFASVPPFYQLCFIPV

Cytochrome P450 3A4 = Cytochrome P450 3A4 (Homo sapiens, UniProt P08684); test: Inhibition of CYP3A4 (unknown origin); assay type: ADME
Chain of Cytochrome P450 3A4 (P08684 whole entry): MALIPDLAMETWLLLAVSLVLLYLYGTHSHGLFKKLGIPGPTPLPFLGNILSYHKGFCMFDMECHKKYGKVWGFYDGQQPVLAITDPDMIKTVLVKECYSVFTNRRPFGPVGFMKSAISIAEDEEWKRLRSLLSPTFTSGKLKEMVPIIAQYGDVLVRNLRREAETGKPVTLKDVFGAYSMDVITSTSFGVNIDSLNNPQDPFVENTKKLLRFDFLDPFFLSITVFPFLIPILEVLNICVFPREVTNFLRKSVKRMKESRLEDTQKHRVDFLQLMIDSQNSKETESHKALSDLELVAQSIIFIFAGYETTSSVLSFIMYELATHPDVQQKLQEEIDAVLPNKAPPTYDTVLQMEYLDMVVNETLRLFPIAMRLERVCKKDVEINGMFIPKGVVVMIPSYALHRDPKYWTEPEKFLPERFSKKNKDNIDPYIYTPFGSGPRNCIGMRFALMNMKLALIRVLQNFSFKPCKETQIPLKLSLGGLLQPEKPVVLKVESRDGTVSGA

[5] = target: T2, Histone-lysine N-methyltransferase EZH1 (Homo sapiens, UniProt Q92800); test: Binding affinity to EZH1 (unknown origin)
T2 sequence (Q92800 whole entry): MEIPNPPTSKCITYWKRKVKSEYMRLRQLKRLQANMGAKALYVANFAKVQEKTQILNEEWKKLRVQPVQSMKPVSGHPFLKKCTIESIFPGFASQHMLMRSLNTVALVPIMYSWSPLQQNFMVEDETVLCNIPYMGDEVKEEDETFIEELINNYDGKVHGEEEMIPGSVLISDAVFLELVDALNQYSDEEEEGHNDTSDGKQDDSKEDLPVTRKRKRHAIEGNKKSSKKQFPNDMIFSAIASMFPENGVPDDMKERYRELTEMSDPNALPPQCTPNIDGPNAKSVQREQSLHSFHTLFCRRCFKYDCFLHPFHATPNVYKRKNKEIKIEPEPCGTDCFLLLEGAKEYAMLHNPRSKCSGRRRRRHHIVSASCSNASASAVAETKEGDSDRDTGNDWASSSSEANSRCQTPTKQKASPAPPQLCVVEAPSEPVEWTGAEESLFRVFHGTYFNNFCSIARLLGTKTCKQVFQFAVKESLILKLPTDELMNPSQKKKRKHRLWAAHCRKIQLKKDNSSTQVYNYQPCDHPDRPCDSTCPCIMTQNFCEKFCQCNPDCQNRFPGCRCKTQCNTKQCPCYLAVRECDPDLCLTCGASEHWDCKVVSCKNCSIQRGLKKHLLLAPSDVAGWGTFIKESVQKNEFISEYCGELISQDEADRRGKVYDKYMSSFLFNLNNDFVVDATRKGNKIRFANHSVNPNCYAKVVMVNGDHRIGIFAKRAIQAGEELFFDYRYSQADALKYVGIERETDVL

KARPAS-422 = test: Antitumor activity against human KARPAS422 cells harboring EZH2 Y641N mutant xenografted in mouse assessed as tumor regression at 100 mg/kg, sc qd measured 40 days post treatment termination on day 31

IC50 [1]: 4 nM | Ki [2]: < 0.1 nM | hepatocyte CLint [3]: 60.1 µL/min/1e6 cells | clearance [4]: 70 mL/min/kg | IC50 (Cytochrome P450 2C8): > 30000 nM | IC50 (Cytochrome P450 2C19): > 30000 nM | IC50 (Cytochrome P450 3A4): > 30000 nM | Ki [5]: 70 nM
Structure (SMILES): COc1cc(C)[nH]c(=O)c1CN1CCc2c(Cl)cc([C@H](OC)C3COC3)c(Cl)c2C1=O [MEVROMETOSTAT]
inhibition in vivo at 100 mg/kg (Mus musculus): 45.4% | Activity (KARPAS-422): Active
